# Runt-CBFb FRET – inhibitors of human RUNX1 Runt domain binding to CBFb; Cerulean-Runt/Venus-CBFb FRET ratio 530/480, 1 h; inhibition, % at 20 µM; Q01196+Q13951; actives 0.46% (n = 220,000);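 active = inhibition over about 50% at 20 µM in the single-dose screen, limit read from the data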;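 note: 0% = DMSO wells and 100% = excess unlabeled CBFb competitor control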
# Target sequence (Q01196 whole entry, looked up, the tested form may be a part): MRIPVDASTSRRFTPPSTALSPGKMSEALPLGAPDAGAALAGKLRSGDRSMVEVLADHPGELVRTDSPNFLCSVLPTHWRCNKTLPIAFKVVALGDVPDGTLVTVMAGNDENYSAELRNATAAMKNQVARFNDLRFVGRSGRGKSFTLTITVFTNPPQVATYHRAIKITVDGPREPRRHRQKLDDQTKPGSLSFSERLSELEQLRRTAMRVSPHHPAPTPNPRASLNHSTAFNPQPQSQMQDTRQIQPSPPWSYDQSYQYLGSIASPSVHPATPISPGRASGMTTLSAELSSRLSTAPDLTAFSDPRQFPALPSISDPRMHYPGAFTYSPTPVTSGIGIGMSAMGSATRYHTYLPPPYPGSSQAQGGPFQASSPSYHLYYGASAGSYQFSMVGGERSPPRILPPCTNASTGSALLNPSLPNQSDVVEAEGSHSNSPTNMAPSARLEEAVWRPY
# Target sequence (Q13951 whole entry, looked up, the tested form may be a part): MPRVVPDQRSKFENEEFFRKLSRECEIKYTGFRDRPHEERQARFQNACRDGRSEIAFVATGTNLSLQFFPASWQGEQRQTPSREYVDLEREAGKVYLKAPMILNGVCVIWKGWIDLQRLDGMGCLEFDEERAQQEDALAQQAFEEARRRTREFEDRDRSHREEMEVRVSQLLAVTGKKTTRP
#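 Assay system: Cerulean-Runt domain / Medium: Tris 50 mM pH 7.5, KCl, K2SO4, 0.01% BSA / Timing: protein complex preformed 1 h, compound exposure 1 h, room temperature, dark / Measured by: FRET, excitation 422 nm, emission at 530 and 480 nm / Evaluation: loss of energy transfer signal / Control set: 5 µM unlabeled CBFb as full-inhibition high control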
# Runt-SMMHC FRET – inhibitors of human RUNX1 Runt domain binding to CBFb-SMMHC; Q01196+Q13951; Cerulean-Runt/Venus-CBFb-SMMHC FRET ratio 530/480, 1 h; inhibition, % at 20 µM; actives 0.74% (n = 220,000); AID 1434;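 active = mean inhibition across duplicate retests at 20 µM reaching about 50%, limit read from the data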;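 note: 0% = DMSO wells and 100% = wells with excess untagged CBFb-SMMHC; inhibitors lower the FRET ratio by blocking Runt binding to CBFb-SMMHC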
# RanGTP-Imp inh – disruptors of Ran-importin-beta complex formation – biochemical, FRET, CFP-Ran, YFP-importin-beta, homogeneous, primary screen; actives 1.1% (n = 300,000); inhibition, % (test concentration not listed); cell-free CFP-Ran/YFP-importin-beta FRET ratio; AID 2216;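 active = more than half of the replicate wells show a fall in the fluorescence ratio signal beyond about 16%, limit read from the data, passing the limit was not always enough; inconclusive = exactly half of the replicate wells pass the set limit; inactive = fewer than half of replicates pass the limit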;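 note: 0% = DMSO wells and 100% = Ran loaded with GDP instead of GTP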
# Hck-Nef inh – human Hck-Nef kinase inhibition; P08631; Recombinant Hck-YEEI plus Nef, Z-Lyte FRET kinase assay; actives 0.68% (n = 220,000); AID 463187; inhibition, % at 20 µM;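 active = Hck-Nef kinase inhibition above about 50%, limit read from the data; inactive = inhibition below that limit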;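 note: 0% = DMSO with Hck plus Nef and 100% = Hck alone without Nef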
# Numbers without * were called inactive; ? = inconclusive; / = no result shown; + = active, no number. Only some compounds are listed: those with a hit (about 1.9% of all), similar ones and a draw of the others.
SMILES,Runt-CBFb FRET,Runt-SMMHC FRET,RanGTP-Imp inh,Hck-Nef inh
Cc1[nH]c(=O)c(C(=O)/C=C/c2ccccc2F)c2c1CCCC2,-8,-27,6,3
COc1ccc(OC)c(S(=O)(=O)N2CCN(C34CC5CC(CC(C5)C3)C4)CC2)c1,-2,1,2,0
O=C(Nc1cccc(NC(=O)c2ccco2)c1)c1ccc([N+](=O)[O-])cc1,0,-2,75*,5
CCN1CCN(Cc2c(O)ccc3c2O/C(=C\c2ccccc2)C3=O)CC1,-65,88*,-2,3
Cc1c(NC(=S)N/N=C/c2cccc(O)c2)c(=O)n(-c2ccccc2)n1C,-3,1,-3,-1
C=CCNC(=S)NNC(=O)c1cccc(Br)c1,2,1,1,1
O=C(N/N=C/c1sc(N2CCOCC2)nc1-c1ccccc1)c1ccccc1O,0,13,6,7
COc1ccccc1C1C2=C(CC(C)(C)CC2=O)N(CC(=O)O)C2=C1C(=O)CC(C)(C)C2,/,/,164*,/
O=C(C1CC(=O)N(c2ccc(F)cc2)C1)N1CCC(c2nc3ccccc3[nH]2)CC1 (stereo unspecified),/,/,6,/
CCCCNc1cc(NC(C)=O)cc2cc(OC)c(OC)cc12,4,0,21*,6
COCCNS(=O)(=O)c1cc2[nH]c3c(c2cc1C)C(=O)CC(C)(C)C3,/,/,7,/
COc1ccc(-n2c(SCC(=O)Nc3sc4c(c3C#N)CCCC4)nnc2-c2ccccc2OC)cc1,-4,-3,1,6
NC(=O)N/N=C/c1coc2ccc3ccccc3c2c1=O,3,-4,-6,32
Cc1ccc(S(=O)(=O)c2nnn3c2nc(NC2CCN(Cc4ccccc4)CC2)c2ccccc23)cc1C,/,/,4,/
COc1ccc(NS(=O)(=O)c2cc(NC(=O)/C=C/c3ccccc3OC)ccc2N2CCCCC2)cc1,-1,1,4,-30
CCN1CCN(Cc2c(O)ccc3c2O/C(=C\C=C\c2ccccc2)C3=O)CC1,-44,-252,-320,-5
Cc1ccc2oc(=O)c3cc(C(=O)NCCN4CCN(C)CC4)sc3c2c1,2,0,27*,4
CCC(C)(C)n1nnnc1C(c1cc2ccc(OC)cc2[nH]c1=O)N1CCc2ccccc2C1 (stereo unspecified),-20,-5,16*,3
O=C(O)COc1ccccc1Cc1ccccc1,88*,143,0,-2
CCCc1nc2c(=O)n(C)c(=O)[nH]c2n1C,122*,114*,108*,1
c1ccc(SCc2cn(C[C@H]3CC[C@@H]([C@@H]4CC[C@H](Cn5cc(CSc6ccccc6)nn5)O4)O3)nn2)cc1,/,/,1,/
O=[N+]([O-])c1ccc(O)c(N=Cc2sc3ccccc3c2O)c1,16,48,38*,3
N#Cc1c(N)n(-c2ccc(O)cc2)c2nc3ccccc3nc12,4,12,?,31
Cc1cc2cc(C)c(NCCNC(=O)c3ccccc3Cl)nc2cc1C,-3,-5,?,-2
O=C(CCc1ccccc1)NNc1cc(N2CCCCC2)nc(N2CCCCC2)n1,-5,-7,71*,1
SMILES,Runt-CBFb FRET,Runt-SMMHC FRET,RanGTP-Imp inh,Hck-Nef inh
CC1C2=C(CC(C)(C)CC2=O)NC2=C1C(=O)CC(C)(C)C2,21,86*,136*,39
COc1ccc(C(=O)O)cc1NC(=S)NC(=O)c1ccc(-c2ccc(Cl)cc2)o1,5,-4,7,36
COc1ccc(Cn2c(/C=C/c3ccccc3)nc3ccccc32)cc1,0,-4,28*,3
Nc1nc(-c2cc(O)ccc2[N+](=O)[O-])cc(-c2ccccc2)c1[N+](=O)[O-],/,/,34*,/
CSc1nc(N(CCO)CCO)c2sc3nc(-c4ccco4)c4c(c3c2n1)CCC4,-3,-20,-4,77*
CCN1CCN(Cc2c(O)ccc3c2O/C(=C\c2ccc(C)cc2)C3=O)CC1,20,92*,22*,16
CCn1c(CSc2nccn2C)nc2cc(C(=O)O)ccc21,18,53*,0,0
CNC(=O)c1ccsc1NC(=O)CS(=O)(=O)c1ccc(Cl)cc1,/,/,0,/
CCOC(=O)c1c[nH]n(-c2ccccc2)c1=O,-1,-2,8,7
COCCn1c(=N)c(S(=O)(=O)c2ccc(F)cc2)cc2c(=O)n3ccccc3nc21,/,/,160*,/
O=S(=O)(Cc1noc(-c2ccccc2Cl)n1)c1ccccn1,-1,1,-1,13
COc1ccc(CCNC(=O)c2cc3c(=O)n4ccccc4nc3n(CCN3CCOCC3)c2=N)cc1,/,/,25*,/
CCCN1CCc2c(sc(NC(=O)c3ccc(S(=O)(=O)N4CCN(C(=O)OCC)CC4)cc3)c2C(N)=O)C1,/,/,96*,/
COc1ccc(NC(=O)c2cc3c(=O)n(C)c4ccccc4c3n2C)cc1OC,4,-2,-5,1
Fc1ccc(CSc2nc3ncccc3[nH]2)cc1,102*,110,?,-1
N#C/C(=C\c1ccc(F)cc1)C(=O)Nc1ccccn1,/,/,39*,/
COC(=O)C1=C(C)N(C)C(C)=C(C(=O)OC)C1c1ccsc1,-2,0,2,0
Cc1ccc(/C=C/C2=Cc3c(sc(NC(=O)CSc4n[nH]c(N)n4)c3C#N)C(C)(C)C2)o1,19,12,-11,64*
Cc1occc1C(=O)NNC1=CC(=O)CC(C)(C)C1,2,0,26*,-4
CC(C)N1CCc2c(sc(NC(=O)c3ccco3)c2C(N)=O)C1,/,/,101*,/
COc1ccc(C(=O)/C=C2\Sc3ccccc3N2C)cc1,31,56*,-1,31
CCN1C(=O)c2cccc3c(S(=O)(=O)NCc4ccccn4)ccc1c23,-20,57,23*,0
CC(NC(=S)Nc1ccc(S(=O)(=O)N2CCOCC2)cc1)C1CC2CCC1C2 (stereo unspecified),0,2,8,0
CC(C)(C)Nc1c2ccccc2nc2ccccc12,/,/,28*,/
CCOc1ccc(C(=O)Nc2cccc(C(C)=O)c2)cc1[N+](=O)[O-],-1,3,2,20
CC(C)(C)NC(=O)CN(C(=O)CNS(=O)(=O)c1ccc(Cl)cc1)c1ccc2c(c1)OCCO2,/,/,2,/
Cc1c(NC(=S)NC(=O)c2cccc(Br)c2)c(=O)n(-c2ccccc2)n1C,/,/,3,/
COc1ccc(-c2coc3c(C)c4oc(=O)c(CC(=O)O)c(C)c4cc23)cc1,/,/,12,/
N#Cc1cc2c(=O)n3ccccc3nc2n(-c2ccccc2Cl)c1=O,3,90*,136*,+
COc1ccccc1N1CCN(S(=O)(=O)c2cc(-c3cc(C)no3)ccc2C(C)C)CC1,/,/,-3,/
